# Active and inactive are the calls of the source. The rule behind the calls is not given here.
# How the values were obtained:
# [1] = Stabilization of interaction of GST-fused C-terminal region of PMA2 YDI (unknown origin)/eGFP-fused tobacco 14-3-3 expressed in Escherichia coli incubated for 2 hrs by fluorescence based analysis relative to PPI-1
# [2] = Inhibition of human His-tagged LIN28A (16 to 187 residues) interaction with mouse preE-let-7f-Cy3 miRNA pretreated with protein for 2 hrs followed by incubation with miRNA and measured after 15 mins by EMSA method; conditions: time 135.0 min
# [3] = target: T1, Protein lin-28 homolog A (Homo sapiens) (UniProt Q9H9Z2); experiment: Inhibition of LIN28A cold shock domain (16 to 126 residues) (unknown origin) assessed as increase in thermal stability measured after 45 mins by differential scanning fluorimetry; conditions: dose 0.78-100 µM
# T1 sequence (whole entry): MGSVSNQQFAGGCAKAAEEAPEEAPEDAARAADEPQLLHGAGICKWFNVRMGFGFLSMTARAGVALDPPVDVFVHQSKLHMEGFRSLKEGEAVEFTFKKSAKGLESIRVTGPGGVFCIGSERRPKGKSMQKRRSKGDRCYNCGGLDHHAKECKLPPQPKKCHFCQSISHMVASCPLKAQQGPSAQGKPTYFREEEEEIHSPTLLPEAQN
# JAR [4] = experiment: Inhibition of LIN28/let-7 miRNA interaction in human JAR cells assessed as increase in cellular let-7a mature miRNA level at 5 to 20 uM measured after 24 hrs by RT-qPCR analysis; type: cell-based; conditions: dose 5-20 µM
# JAR [5] = experiment: Inhibition of LIN28/let-7 miRNA interaction in human JAR cells assessed as increase in cellular let-7g mature miRNA level at 5 to 20 uM measured after 24 hrs by RT-qPCR analysis; type: cell-based; conditions: dose 5-20 µM
# [6] = Inhibition of human His-tagged LIN28A (16 to 187 residues) interaction with FAM-labelled preE-let-7f-1 miRNA (unknown origin) pretreated with protein for 30 mins followed by miRNA addition and measured after 15 mins by fluorescence polarization assay
# Procedure, shortened: (§1)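 LIN28A (residues 16–187) purified by nickel affinity chromatography; tested both His-tagged and with tag removed by TEV protease. Protein titrated into FAM-labeled preE-let-7f-1, FP read alongside total fluorescence. Unlabeled preE-let-7f-1 as positive control. Dose–response over eight concentrations, top 60 μM or 30 μM, in quadruplicate; some IC50s extrapolated from the observed curves.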
# [7] = Stabilization of interaction of GST-fused C-terminal region of PMA2 YDI (unknown origin)/eGFP-fused tobacco 14-3-3 expressed in Escherichia coli incubated for 2 hrs by fluorescence based analysis
# [8] = Inhibition of LIN28 (unknown origin) expressed in Escherichia coli BL21 (DE3) Rosetta interaction with FAM-labelled preE-let-7 miRNA (unknown origin) by fluorescence polarization assay; set-up: species or system Homo sapiens; procedure, shortened: as §1
# [9] = Inhibition of human His-tagged LIN28A(16 to 187 residues) interaction with mouse preE-let-7f-Cy3 miRNA at 2.5 to 75 uM pretreated with protein for 2 hrs followed by incubation with miRNA and measured after 15 mins by EMSA method relative to control; conditions: dose 2.5-75 µM, time 135.0 min
structure (smiles),measurement,setting,value
O=C(O)c1ccc(C2C(C(=O)c3ccccc3)=C(O)C(=O)N2c2ccc(O)c(C(=O)O)c2)cc1 (configuration not stated),Activity,[1],< 30%
O=C(C1=C(O)C(=O)N(c2ccc(O)c(C(=O)O)c2)C1c1ccc(-c2nccs2)cc1)c1ccc(Br)cc1 (configuration not stated),inhibition,[2],Dose-dependent effect
same,Activity,[3],Dose-dependent effect
same,inhibition,JAR [4],Active
same,inhibition,JAR [5],Active
same,Activity,[1],< 30%
O=C(O)c1ccc(C2C(C(=O)c3ccc(Br)cc3)=C(O)C(=O)N2c2ccc(O)c(C(=O)O)c2)cc1 (configuration not stated),IC50,[6],30 µM
O=C(C1=C(O)C(=O)N(c2ccc(O)c(C(=O)O)c2)C1c1ccc([N+](=O)[O-])cc1)c1ccccc1 (configuration not stated),EC50,[7],100 µM
CCOc1cccc2c1N[C@@H](c1ccc(C(=O)O)cc1)[C@H]1CC=C[C@@H]21,IC50,[8],7 µM
O=C(O)c1cccc(N2C(=O)C(O)=C(C(=O)c3ccc(Br)cc3)C2c2ccc(-c3nccs3)cc2)c1 (configuration not stated),inhibition,[9],inactive
COc1ccc(C(=O)C2=C(O)C(=O)N(c3ccc(O)c(C(=O)O)c3)C2c2ccc(C(=O)O)cc2)cc1 (configuration not stated),IC50,[6],30 µM
O=C(O)c1cccc(N2C(=O)C(O)=C(C(=O)c3ccccc3)C2c2ccc(-c3nccs3)cc2)c1 (configuration not stated),IC50,[6],30 µM

# Reference: ChEMBL document CHEMBL4706754, “Trisubstituted Pyrrolinones as Small-Molecule Inhibitors Disrupting the Protein-RNA Interaction of LIN28 and Let-7” (ACS Med Chem Lett, 2021)
